Several values for one entry are separate records, joined by “and”; a condition that tells them apart may be missing. Identical values can stand only once.
Key:
Rattus norvegicus [1] = assay: (§1) % Inhibition of angiotensin-I induced pressor response in normotensive rats after peroral dosing of 15 umol/kg; type: functional; details: po
Procedure, shortened: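 Catheterized conscious male Sprague–Dawley rats (225–275 g). Baseline pressor responses to AI (310 ng/kg iv) and AII (100 ng/kg iv) were taken. Compound was given orally in 0.75 mL water, 5% NaHCO3 or 1% agar suspension, and AI/AII responses were followed for up to 280 min. Maximum % inhibition is the mean of four animals per dose.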

Rattus norvegicus [2] = assay: (§2) % Inhibition of angiotensin-I induced pressor response in normotensive rats after intravenous dosing of 0.05 umol/kg; type: functional
Procedure, shortened: (§3)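 Male Sprague–Dawley rats (225–275 g) fitted with indwelling abdominal aorta and vena cava catheters, recovered at least 2 weeks, then tested conscious and unrestrained. Aortic pressure was recorded directly. Pressor responses to AI (310 ng/kg iv) and AII (100 ng/kg iv) were taken before dosing. Compound was given iv in water or 5% NaHCO3, and responses were followed up to 70 min. Maximum % inhibition is the mean of four animals per dose.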

[3] = molecular target: T1, Angiotensin-converting enzyme (Rattus norvegicus) (UniProt P47820); assay: In vitro inhibition of rat Angiotensin I converting enzyme
T1 sequence (whole entry): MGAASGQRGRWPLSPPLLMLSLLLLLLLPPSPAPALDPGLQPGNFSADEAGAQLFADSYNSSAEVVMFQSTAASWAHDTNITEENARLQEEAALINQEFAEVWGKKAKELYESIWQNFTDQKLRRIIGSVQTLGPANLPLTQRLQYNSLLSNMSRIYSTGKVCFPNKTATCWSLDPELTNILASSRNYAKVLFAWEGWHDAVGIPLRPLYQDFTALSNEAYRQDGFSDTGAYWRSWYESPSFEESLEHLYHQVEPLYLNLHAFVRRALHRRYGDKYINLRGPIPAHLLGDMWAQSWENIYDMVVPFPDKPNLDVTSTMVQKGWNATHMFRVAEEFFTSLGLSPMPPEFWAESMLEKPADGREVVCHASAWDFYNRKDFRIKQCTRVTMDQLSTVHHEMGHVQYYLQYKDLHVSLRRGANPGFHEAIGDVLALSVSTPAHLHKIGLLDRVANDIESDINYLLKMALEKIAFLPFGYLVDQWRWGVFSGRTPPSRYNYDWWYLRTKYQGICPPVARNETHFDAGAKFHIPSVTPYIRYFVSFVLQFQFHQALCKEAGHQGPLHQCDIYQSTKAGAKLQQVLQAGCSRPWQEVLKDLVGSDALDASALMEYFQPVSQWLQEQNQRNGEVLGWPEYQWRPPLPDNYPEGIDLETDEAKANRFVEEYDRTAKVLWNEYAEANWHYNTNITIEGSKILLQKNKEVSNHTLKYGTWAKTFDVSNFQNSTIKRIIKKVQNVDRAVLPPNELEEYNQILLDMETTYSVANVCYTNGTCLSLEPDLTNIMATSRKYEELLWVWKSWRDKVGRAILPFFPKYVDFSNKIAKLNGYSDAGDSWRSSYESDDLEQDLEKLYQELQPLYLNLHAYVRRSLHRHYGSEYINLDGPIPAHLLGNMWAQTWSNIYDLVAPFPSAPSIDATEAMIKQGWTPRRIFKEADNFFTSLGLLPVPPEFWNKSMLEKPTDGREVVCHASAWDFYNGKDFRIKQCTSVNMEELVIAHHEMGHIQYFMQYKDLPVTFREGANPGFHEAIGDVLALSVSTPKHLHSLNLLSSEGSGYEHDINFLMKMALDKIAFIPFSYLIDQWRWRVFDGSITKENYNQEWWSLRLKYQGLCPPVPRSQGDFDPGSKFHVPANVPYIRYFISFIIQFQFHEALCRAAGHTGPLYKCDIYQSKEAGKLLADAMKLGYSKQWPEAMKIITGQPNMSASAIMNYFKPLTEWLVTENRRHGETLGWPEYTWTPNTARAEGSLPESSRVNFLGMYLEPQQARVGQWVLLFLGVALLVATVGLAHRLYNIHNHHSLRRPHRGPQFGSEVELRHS

Rattus norvegicus [4] = assay: % Inhibition of angiotensin-I induced pressor response in normotensive rats after intravenous dosing of 0.5 umol/kg; type: functional
Procedure, shortened: (§4)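 Conscious, unrestrained male Sprague–Dawley rats (225–275 g) with indwelling aortic and vena caval catheters, allowed at least 2 weeks of recovery. Aortic pressure recorded directly. Baseline pressor responses to AI (310 ng/kg iv) and AII (100 ng/kg iv) were taken first. Compound was given iv in 0.1 mL water or 5% NaHCO3, and responses were followed for up to 70 min. Maximum % inhibition is the mean of four animals per dose.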

[5] = molecular target: T2, Angiotensin-converting enzyme (Oryctolagus cuniculus, UniProt P12822); assay: Inhibitory activity against rabbit lung angiotensin-1 converting enzyme
T2 sequence (P12822 whole entry): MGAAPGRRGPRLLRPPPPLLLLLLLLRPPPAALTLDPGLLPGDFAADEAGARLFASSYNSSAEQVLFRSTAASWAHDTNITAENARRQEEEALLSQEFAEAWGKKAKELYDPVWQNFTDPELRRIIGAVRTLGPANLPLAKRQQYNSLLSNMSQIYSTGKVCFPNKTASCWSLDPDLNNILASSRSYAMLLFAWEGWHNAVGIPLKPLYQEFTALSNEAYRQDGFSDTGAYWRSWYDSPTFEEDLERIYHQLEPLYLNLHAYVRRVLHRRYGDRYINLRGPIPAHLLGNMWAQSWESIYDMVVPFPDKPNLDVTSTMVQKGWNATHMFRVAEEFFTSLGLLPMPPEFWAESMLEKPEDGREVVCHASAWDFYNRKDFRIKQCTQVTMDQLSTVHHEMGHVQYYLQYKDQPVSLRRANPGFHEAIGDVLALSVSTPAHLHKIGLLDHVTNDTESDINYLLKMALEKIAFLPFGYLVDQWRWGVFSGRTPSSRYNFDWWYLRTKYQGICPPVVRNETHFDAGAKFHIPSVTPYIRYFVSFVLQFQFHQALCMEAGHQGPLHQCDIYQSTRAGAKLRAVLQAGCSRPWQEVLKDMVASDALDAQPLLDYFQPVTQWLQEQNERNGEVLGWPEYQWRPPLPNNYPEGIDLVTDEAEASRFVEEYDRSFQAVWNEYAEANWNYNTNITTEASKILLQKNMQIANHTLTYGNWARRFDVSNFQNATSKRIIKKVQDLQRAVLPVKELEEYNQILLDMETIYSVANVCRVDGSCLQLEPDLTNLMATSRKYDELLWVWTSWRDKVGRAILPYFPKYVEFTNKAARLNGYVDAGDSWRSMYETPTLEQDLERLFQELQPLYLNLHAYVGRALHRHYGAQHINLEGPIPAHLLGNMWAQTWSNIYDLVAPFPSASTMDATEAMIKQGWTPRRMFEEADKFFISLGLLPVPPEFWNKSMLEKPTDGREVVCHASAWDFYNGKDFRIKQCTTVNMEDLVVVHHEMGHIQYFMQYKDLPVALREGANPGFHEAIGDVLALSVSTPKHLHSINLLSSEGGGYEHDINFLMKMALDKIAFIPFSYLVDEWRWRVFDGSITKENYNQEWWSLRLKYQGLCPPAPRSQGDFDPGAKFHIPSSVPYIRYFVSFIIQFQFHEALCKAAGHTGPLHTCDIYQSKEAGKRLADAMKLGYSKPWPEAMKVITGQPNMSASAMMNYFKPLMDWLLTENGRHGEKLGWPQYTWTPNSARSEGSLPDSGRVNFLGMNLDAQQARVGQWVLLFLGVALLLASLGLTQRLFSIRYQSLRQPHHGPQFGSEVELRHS

Rattus norvegicus [6] = assay: % Inhibition of angiotensin-I induced pressor response in normotensive rats after intravenous dosing of 0.15 umol/kg; type: functional; procedure, shortened: as §4
Rattus norvegicus [7] = assay: % Inhibition of angiotensin-I induced pressor response in normotensive rats after peroral dosing of 5 umol/kg; type: functional; details: po
Procedure, shortened: (§5)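 Conscious, unrestrained catheterized male Sprague–Dawley rats (225–275 g) had direct aortic pressure recording. Baseline pressor responses were taken to AI (310 ng/kg iv) and AII (100 ng/kg iv). Compound was given orally in water, 5% NaHCO3 or 1% agar suspension. AI and AII responses were then tracked up to 280 min. Maximum % inhibition is the mean response of four animals per dose.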

Rattus norvegicus [8] = assay: % Inhibition of angiotensin-I induced pressor response in normotensive rats after peroral dosing of 0.5 umol/kg; type: functional; details: po; procedure, shortened: as §5
Rattus norvegicus [9] = assay: % Inhibition of angiotensin-I induced pressor response in normotensive rats after peroral dosing of 1.5 umol/kg; type: functional; details: po; procedure, shortened: as §5
Rattus norvegicus [10] = assay: % Inhibition of angiotensin-I induced pressor response in normotensive rats after peroral dosing of 0.15 umol/kg; type: functional; details: po; procedure, shortened: as §5
Rattus norvegicus [11] = assay: % Inhibition of angiotensin-I induced pressor response in normotensive rats after peroral dosing of 50 umol/kg; type: functional; details: po; procedure, shortened: as §5
Rattus norvegicus [12] = assay: as §1; type: functional; details: po; procedure, shortened: as §5; remark: listed apart in the source
Rattus norvegicus [13] = assay: % Inhibition of angiotensin-I induced pressor response in normotensive rats after intravenous dosing of 1.5 umol/kg; type: functional; procedure, shortened: as §4
Rattus norvegicus [14] = assay: (§6) % Inhibition of angiotensin-I induced pressor response in normotensive rats after intravenous dosing of 5 umol/kg; type: functional; procedure, shortened: as §3
Rattus norvegicus [15] = assay: % Inhibition of angiotensin-I induced pressor response in normotensive rats after intravenous dosing of 0.015 umol/kg; type: functional; procedure, shortened: as §3
Rattus norvegicus [16] = assay: as §2; type: functional; procedure, shortened: as §4; remark: listed apart in the source
Rattus norvegicus [17] = assay: as §6; type: functional; procedure, shortened: as §4; remark: listed apart in the source
Rattus norvegicus [18] = assay: % Inhibition of angiotensin-I induced pressor response in normotensive rats after peroral dosing of 150 umol/kg; type: functional; details: po; procedure, shortened: as §5

SMILES | inhibition in vivo at 15 µmol/kg (Rattus norvegicus [1]) [%] | inhibition in vivo at 0.05 µmol/kg (Rattus norvegicus [2]) [%] | T50 [3] | inhibition in vivo at 0.5 µmol/kg (Rattus norvegicus [4]) [%] | Ki [5] [nM] | inhibition in vivo at 0.15 µmol/kg (Rattus norvegicus [6]) [%] | inhibition in vivo at 5 µmol/kg (Rattus norvegicus [7]) [%] | inhibition in vivo at 0.5 µmol/kg (Rattus norvegicus [8]) [%] | inhibition in vivo at 1.5 µmol/kg (Rattus norvegicus [9]) [%] | inhibition in vivo at 0.15 µmol/kg (Rattus norvegicus [10]) [%] | inhibition in vivo at 50 µmol/kg (Rattus norvegicus [11]) [%] | inhibition in vivo at 15 µmol/kg (Rattus norvegicus [12]) [%] | inhibition in vivo at 1.5 µmol/kg (Rattus norvegicus [13]) [%] | inhibition in vivo at 5 µmol/kg (Rattus norvegicus [14]) [%] | inhibition in vivo at 0.015 µmol/kg (Rattus norvegicus [15]) [%] | inhibition in vivo at 0.05 µmol/kg (Rattus norvegicus [16]) [%] | inhibition in vivo at 5 µmol/kg (Rattus norvegicus [17]) [%] | inhibition in vivo at 150 µmol/kg (Rattus norvegicus [18]) [%]
O=C(O)[C@@H]1C[C@@H](C2CCCCC2)CN1C(=O)CP(=O)(O)CCCCc1ccccc1 [FOSINOPRILAT] | 71 | 21 | 11 nM and 4 nM | 87 | 1.5 | 68 | 28 |  |  |  |  |  |  |  |  |  |  | 
CCOC(=O)[C@H](CCc1ccccc1)N[C@@H](C)C(=O)N1CC2(C[C@H]1C(=O)O)SCCS2 |  |  |  |  |  |  |  | 41 | 87 | 15 |  |  |  |  |  |  |  | 
C[C@H](CS)C(=O)N1CCC[C@H]1C(=O)O [CAPTOPRIL] |  | 18 |  | 87 |  | 66 | 79 | 42 | 61 |  | 93 | 78 | 91 | 93 |  |  |  | 
CO[C@@H]1C[C@@H](C(=O)O)N(C(=O)CP(=O)(O)CCCCc2ccccc2)C1 |  |  | 100 nM | 73 |  |  |  |  |  |  |  |  |  |  | 23 | 33 |  | 
O=C(O)[C@@H]1CCCN1C(=O)CP(=O)(O)CCCCc1ccccc1 |  |  | 180 nM | 56 | 15 |  |  |  |  |  | 47 | 13 | 86 |  |  |  | 92 | 75

Source: ChEMBL document CHEMBL1124128, “Angiotensin-converting enzyme inhibitors. Mercaptan, carboxyalkyl dipeptide, and phosphinic acid inhibitors incorporating 4-substituted prolines” (J Med Chem, 1988)
